Assay results: publication PMC3823235 (Biochemistry, 2013)
Where two headings read alike, the source gives them in different places.

Experiments:
GAR Tfase = details: read-out: Ki, GAR Tfase; cited from earlier work
CCRF-CEM/FPGS^- = experiment: Growth inhibition assay, FPGS-deficient mutant cells; assay type: cell-based, human; details: read-out: CCRF-CEM/FPGS^- IC50, (−) T, (−) H
[1] = test system: CCRF-CEM human leukemia cell lines; experiment: Growth inhibition assay, CCRF-CEM; assay type: cell-based
[2] = biological target: recombinant human aminoimidazole carboxamide ribonucleotide transformylase (hAICAR Tfase) (Homo sapiens, UniProt P31939); experiment: hAICAR Tfase enzyme inhibition assay; assay type: biochemical
Chain of recombinant human aminoimidazole carboxamide ribonucleotide transformylase (hAICAR Tfase) (P31939 whole entry): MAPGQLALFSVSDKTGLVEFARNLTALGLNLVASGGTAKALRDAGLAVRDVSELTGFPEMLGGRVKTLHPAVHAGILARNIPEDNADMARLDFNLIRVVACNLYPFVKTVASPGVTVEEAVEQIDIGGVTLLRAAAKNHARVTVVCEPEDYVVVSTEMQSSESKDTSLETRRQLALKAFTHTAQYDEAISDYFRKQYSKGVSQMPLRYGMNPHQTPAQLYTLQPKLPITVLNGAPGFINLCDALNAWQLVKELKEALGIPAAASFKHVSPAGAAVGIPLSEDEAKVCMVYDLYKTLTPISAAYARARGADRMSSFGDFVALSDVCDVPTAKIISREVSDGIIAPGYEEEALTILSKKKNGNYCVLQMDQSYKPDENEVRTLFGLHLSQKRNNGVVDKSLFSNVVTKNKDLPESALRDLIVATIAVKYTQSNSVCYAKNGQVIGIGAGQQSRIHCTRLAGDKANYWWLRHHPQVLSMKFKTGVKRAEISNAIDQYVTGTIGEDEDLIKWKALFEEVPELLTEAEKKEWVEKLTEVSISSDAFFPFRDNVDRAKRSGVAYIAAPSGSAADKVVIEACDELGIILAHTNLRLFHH
In short: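 Recombinant human enzyme; method otherwise follows earlier work. Reaction kinetics followed for 2 min after initiation. Ki obtained from Dixon plots.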

[3] = test system: solid murine and human tumors; details: tumors that did not respond to methotrexate; cited from earlier work
CCRF-CEM/MTX = experiment: Growth inhibition assay, RFC-deficient mutant cells; assay type: cell-based, human; details: read-out: CCRF-CEM/MTX IC50, (−) T, (−) H
[4] = alleviated by folic acid co-supplementation; cited from earlier work
[5] = test system: CCRF-CEM human leukemia cell lines; details: read-out: IC50, cell-based growth inhibition; reported as low as; cited from earlier work
[6] = test system: anti-folate resistant human leukemia cell lines; details: cited from earlier work
[7] = read-out: CCRF-CEM IC50, (+) T, (−) H, with thymidine, no hypoxanthine
[8] = read-out: CCRF-CEM IC50, (−) T, (+) H, no thymidine, with hypoxanthine
[9] = read-out: CCRF-CEM IC50, (−) T, (−) H, Table 1, no thymidine, no hypoxanthine
[10] = read-out: Inhibition Ki, hAICAR Tfase, Dixon plots
[11] = read-out: CCRF-CEM IC50, (−) T, (−) H, Table 2, parent cell line

Nc1nc(N)c(CCCC(C(=O)C(F)(F)F)c2ccc(C(=O)N[C@@H](CCC(=O)O)C(=O)O)cc2)c(=O)[nH]1 (stereo partly shown) [compound 5, 10-CF3CO-DDACTHF]
Ki (GAR Tfase): 15 nM
IC50 (CCRF-CEM/FPGS^-; FPGS-deficient mutant): > 10000 nM
IC50 [1, 7]: 17 nM
IC50 [1, 8]: > 10000 nM
IC50 [1, 9]: 16 nM
Ki [2, 10]: > 100000 nM

Nc1nc2c(c(=O)[nH]1)CC(CCc1ccc(C(=O)N[C@@H](CCC(=O)O)C(=O)O)cc1)CN2 (stereo partly shown) [DDATHF, 5,10-dideaza-5,6,7,8-tetrahydrofolic acid]
In vivo antitumor effect [3]: effective in vivo against solid murine and human tumors

CS[C@@H](CCCc1c(N)nc(N)[nH]c1=O)c1ccc(C(=O)NC(CCC(=O)O)C(=O)O)cc1 (stereo partly drawn) [10S-7, 10S-methylthio-DDACTHF]
IC50 (CCRF-CEM/FPGS^-; FPGS-deficient mutant): 5000 nM
IC50 [1, 7]: 70 nM
IC50 [1, 8]: > 10000 nM
IC50 [1, 9]: 50 nM
IC50 [1, 11]: 60 nM
IC50 (CCRF-CEM/MTX): 60 nM
Ki [2, 10]: > 100000 nM

Nc1nc2c(c(=O)[nH]1)C[C@@H](CCc1ccc(C(=O)N[C@@H](CCC(=O)O)C(=O)O)cc1)CN2 [3 Lometrexol, Lometrexol]
IC50 (CCRF-CEM/FPGS^-; Homo sapiens, CCRF-CEM): > 10000 nM
IC50 ([1]; Homo sapiens, CCRF-CEM, read-out: CCRF-CEM IC50, (−) T, (+) H): > 10000 nM
Adverse effect in patients [4]: some patients suffered cumulative myelosuppression
Ki [2]: > 100000 nM
IC50 [5]: 2.9 nM

Nc1nc2ccc(CC(C=O)c3ccc(C(=O)N[C@@H](CCC(=O)O)C(=O)O)cc3)cc2c(=O)[nH]1 (stereo partly shown) [compound 4, 10-formyl-TDAF]
Ki (GAR Tfase): 260 nM

Nc1nc(N)c(CCCCc2ccc(C(=O)NC(CCC(=O)O)C(=O)O)cc2)c(=O)[nH]1 (stereo not shown) [DDACTHF]
IC50 (CCRF-CEM/FPGS^-; FPGS-deficient mutant): > 10000 nM
IC50 [1, 7]: 3600 nM
IC50 [1, 8]: > 10000 nM
IC50 [1, 9]: 2700 nM
IC50 [1, 11]: 2700 nM
IC50 (CCRF-CEM/MTX): > 100000 nM
Ki [2, 10]: 20000 nM

COc1cc(NCc2ccc3nc(N)nc(N)c3c2C)cc(OC)c1OC [neutrexin (trimetrexate), trimetrexate]
Sensitivity of resistant cells with 90–99% loss of FPGS activity [6]: marked hypersensitivity

CS[C@H](CCCc1c(N)nc(N)[nH]c1=O)c1ccc(C(=O)NC(CCC(=O)O)C(=O)O)cc1 (stereo partly drawn) [10R-8, 10R-methylthio-DDACTHF]
IC50 [1, 7]: 80 nM
IC50 [1, 8]: > 10000 nM
IC50 [1, 9]: 80 nM
IC50 ([1]; read-out: IC50, CCRF-CEM growth inhibition): 80 nM
IC50 (CCRF-CEM/MTX): 70 nM
Ki [2, 10]: > 100000 nM
